# Source: ChEMBL document CHEMBL3259808, “Optimization of antitrypanosomatid agents: identification of nonmutagenic drug candidates with in vivo activity” (J Med Chem, 2014)
# Active and inactive are the calls of the source.
# Key:
# Trypanosoma cruzi [1] = assay: Antitrypanosomal activity against Trypanosoma cruzi Y trypomastigotes assessed as growth inhibition at 25 uM after 48 hrs by microscopic analysis relative to control; assay type: functional; details: read-out: GI
# Method in brief: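 Blood was collected by cardiac puncture, with sodium citrate, from BALB/c mice 7 days after infection. Compound was dissolved in minimal DMSO and diluted in PBS (final 25 μM). Drug solution was mixed with infected blood (about 10⁶ parasites/mL) in triplicate, shaken 10 min at room temperature, then held at 4 °C for 48 h. Parasites were counted microscopically against untreated infected blood. Gentian violet 250 μg/mL was the reference.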
# [2] = Stability of the compound in aqueous solution assessed as compound remaining at 1 mM at pH 9 after 1 hr by TLC analysis; assay type: physicochemical; details: aqueous solution, pH 9; read-out: Stability
# Method in brief: (§1)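 DMSO stocks diluted to final 1 mM in KCl·HCl pH 1.0, citrate pH 6.0, Tris·HCl pH 7.4 or borax·HCl pH 9.0 buffer. Incubated 1 h at 37 °C, then ethyl acetate extracts checked by TLC for decomposition products.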
# [3] = Stability of the compound in eumulgin HRE 40, sodium oleate, soya phosphatidylcholine, cholesterol, and phosphate buffer at pH 7.4 at 4 degC; assay type: physicochemical
# Method in brief: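 Storage stability of the compound in vehicle V2, a microemulsion of surfactant (Eumulgin HRE 40/sodium oleate/soya phosphatidylcholine, 10%), cholesterol oil phase (10%) and pH 7.4 phosphate buffer (80%), followed over 1 week at 4 °C.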
# Trypanosoma cruzi [4] = assay: Antitrypanosomal activity against Trypanosoma cruzi CL Brener infected in BALB/c mouse assessed as peak of maximum parasitemia at 107 umol/kg/day, po for 14 days administered in cholesterol/surfactant/phosphate buffer measured up to 60 days relative to control; assay type: functional
# Method in brief: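 Male BALB/c mice (30 days old, 25–30 g, SPF) were infected i.p. with 10³ blood trypomastigotes, n = 7/group. Daily oral gavage in a microemulsion (cholesterol oil phase, phosphatidylcholine/sodium oleate/polyoxyl-40 hydrogenated castor oil surfactant, phosphate buffer pH 7.4) ran for 14 days from day 6; vehicle controls were included. Parasitemia was read weekly in tail-vein blood by hemocytometer for 60 days, with survival recorded.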
# [5] = Stability of the compound in aqueous solution assessed as compound remaining at 1 mM at pH 7.4 after 1 hr by TLC analysis; assay type: physicochemical; details: aqueous solution, pH 7.4; read-out: Stability; method in brief: as §1
# [6] = Selectivity index, ratio of IC50 for human RBC to IC50 for Trypanosoma cruzi Sylvio X-10 amastigotes
# Method in brief: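 Hemolysis: washed human erythrocytes (2% w/v in PBS) incubated 24 h at 37 °C with compound at final 50, 100 and 200 μM. Ten replicates per concentration. Hemoglobin release read at 405 nm against water lysis as 100%; amphotericin B 1.5 μM was the positive control. SI = IC50 red cells / parasite IC50 (Sylvio X-10 amastigotes or Tulahuen 2 epimastigotes).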
# Trypanosoma cruzi [7] = assay: Antitrypanosomal activity against Trypanosoma cruzi CL Brener infected in BALB/c mouse assessed as peak of maximum parasitemia at 107 umol/kg/day, po for 14 days administered in saline and tween 80 measured up to 60 days relative to control; assay type: functional
# Method in brief: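 Male BALB/c mice (30 days old, 25–30 g, SPF) were infected i.p. with 10³ blood trypomastigotes, n = 8/group. Daily oral gavage in saline/Tween 80 (4:1) ran for 14 days from day 6 post-infection; controls received vehicle only. Parasitemia was counted weekly in tail-vein blood by hemocytometer for 60 days, and survival was recorded.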
# Trypanosoma cruzi [8] = assay: Antitrypanosomal activity against Trypanosoma cruzi Sylvio X-10 amastigotes infected in African green monkey Vero cells assessed as eradication of amastigotes at 5 uM after 5 days by optical microscopic analysis; assay type: functional, organism-based; details: in the assay text read “after 72 hrs” for “after 5 days”
# Method in brief: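 VERO cells infected with Sylvio X-10 parasites were treated with 5 μM compound and examined by optic microscopy after 72 h of incubation for intracellular amastigotes and trypomastigotes.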
# [9] = Selectivity index, ratio of IC50 for mouse J774.1 cells to IC50 for Trypanosoma cruzi Sylvio X-10 amastigotes; assay type: toxicity; details: read-out: Ratio IC50
# Method in brief: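 J774.1 macrophages grown in DMEM with 10% heat-inactivated FCS and allowed to attach 48 h, then exposed 48 h at 37 °C to 12.5–400.0 μM. Triplicates. MTT 0.1 mg/mL for 3 h, read at 560 nm; IC50 by linear regression against the solvent control. SI = IC50 J774.1 / parasite IC50 (Sylvio X-10 amastigotes or Tulahuen 2 epimastigotes, the latter measured by A600 growth inhibition at day 5).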
# Salmonella typhimurium [10] = assay: Mutagenic activity in Salmonella typhimurium TA100 at 0.003 to 0.2 ug/plate by Ames test in presence of mouse liver S9 fraction; assay type: toxicity, organism-based; details: salmonella enterica subsp. enterica serovar typhimurium
# Method in brief: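 Plate-incorporation Ames test on minimal glucose agar with 500 μL Aroclor-treated mouse liver S9 added. DMSO solutions were tested at five consecutive 3-fold dilutions from the highest non-toxic dose, in triplicate, with a DMSO negative control. Revertants were counted manually; a compound was scored mutagenic when revertants were at least twice the negative control for two or more consecutive doses.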
# Salmonella typhimurium [11] = assay: Mutagenic activity in Salmonella typhimurium TA102 at 3.09 to 250 ug/plate by Ames test; assay type: toxicity, organism-based; details: salmonella enterica subsp. enterica serovar typhimurium
# Method in brief: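 Direct plate incubation on minimal glucose agar (Vogel-Bonner E). Compound toxicity to the bacteria was checked first. DMSO solutions were tested at five consecutive 3-fold dilutions, starting from the highest non-toxic dose, in triplicate, without metabolic activation. DMSO served as negative control. Revertants were counted manually; mutagenic = revertants at least double the negative control at two or more consecutive doses.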
# [12] = Stability of the compound in aqueous solution assessed as compound remaining at 1 mM at pH 6 after 1 hr by TLC analysis; assay type: physicochemical; details: aqueous solution, pH 6; read-out: Stability; method in brief: as §1
# [13] = Stability of the compound in aqueous solution assessed as compound remaining at 1 mM at pH 1 after 1 hr by TLC analysis; assay type: physicochemical; details: read-out: Stability; method in brief: as §1
# Trypanosoma cruzi [14] = assay: Antitrypanosomal activity against Trypanosoma cruzi CL Brener infected in BALB/c mouse assessed as decrease in plasmodial antibodies at 214 umol/kg/day, po for 14 days administered in cholesterol/surfactant/phosphate buffer measured on day 60 by ELISA; assay type: functional, organism-based; details: in the assay text read “anti-Trypanosoma cruzi antibodies” for “plasmodial antibodies”
# Method in brief: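 Infected male BALB/c mice (n = 7/group) were dosed orally for 14 days from day 6 post-infection in cholesterol/surfactant/phosphate buffer pH 7.4 microemulsion; the control group received vehicle. Anti-T. cruzi antibodies were measured by ELISA (each serum tested twice) at days 30 and 60 post-infection and compared with untreated animals and a healthy-animal cutoff.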
smiles,measurement,setting,value
Br.C=CCn1c(-c2ccc(Cl)cc2)cs\c1=N/N=C/C=C/c1ccco1.O,inhibition of growth at 25 µM,Trypanosoma cruzi [1],70%
same,"remaining at 1 h, 1000 µM",[2],> 95%
same,Stability,[3],Stable
same,Time,Trypanosoma cruzi [4],35 days
same,"remaining at 1 h, 1000 µM",[5],> 95%
same,Ratio IC50,[6],> 234
same,Time,Trypanosoma cruzi [7],26 days
same,Activity,Trypanosoma cruzi [8],Active
same,selectivity ratio,[9],> 200
same,Activity,Salmonella typhimurium [10],Non-toxic
same,Activity,Salmonella typhimurium [11],Non-toxic
same,"remaining at 1 h, 1000 µM",[12],> 95%
same,"remaining at 1 h, 1000 µM",[13],90%
same,Activity,Trypanosoma cruzi [14],Active
